One experiment deals with Liver microsomes. The experiment in a line: Inhibition of Fe(2+)/ascorbate-induced lipid peroxidation in Fischer 344 rat hepatic microsomal membranes. Type of experiment: functional. The settings on record: Microsome.
Experiment [1] deals with T1, Acetylcholinesterase (Rattus norvegicus) (UniProt P37136).
T1 sequence (whole entry): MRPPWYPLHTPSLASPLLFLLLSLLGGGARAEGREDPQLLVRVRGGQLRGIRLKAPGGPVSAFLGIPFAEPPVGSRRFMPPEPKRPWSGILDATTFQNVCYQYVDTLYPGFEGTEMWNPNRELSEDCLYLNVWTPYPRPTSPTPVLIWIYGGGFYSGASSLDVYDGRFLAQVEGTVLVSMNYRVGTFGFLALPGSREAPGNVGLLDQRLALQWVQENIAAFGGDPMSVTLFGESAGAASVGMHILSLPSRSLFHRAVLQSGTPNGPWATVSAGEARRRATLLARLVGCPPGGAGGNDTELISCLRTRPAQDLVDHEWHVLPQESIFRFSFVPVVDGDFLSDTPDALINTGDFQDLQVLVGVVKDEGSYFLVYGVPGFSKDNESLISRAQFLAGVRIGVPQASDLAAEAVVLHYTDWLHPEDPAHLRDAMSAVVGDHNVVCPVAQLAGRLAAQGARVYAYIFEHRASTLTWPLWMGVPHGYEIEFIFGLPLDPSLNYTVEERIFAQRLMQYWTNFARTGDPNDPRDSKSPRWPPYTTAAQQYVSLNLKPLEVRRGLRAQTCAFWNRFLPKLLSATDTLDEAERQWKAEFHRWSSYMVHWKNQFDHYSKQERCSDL
The experiment in a line: Inhibition of Fischer 344 rat brain acetylcholine esterase at 0.6 mM. The essentials: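 Brains from untreated rats homogenised (20 mg/mL) in 0.1 M phosphate buffer, pH 8, as the enzyme source. Acetylthiocholine is the substrate. Activity is read colorimetrically as thiocholine reacting with dithio-bisnitrobenzoic acid and followed as a time course. Percent inhibition is taken at the end of the incubation period.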

Experiment [2] deals with Mus musculus. The experiment in a line: Anti-inflammatory activity against of FCA-induced odema in BALB/c mouse assessed as oedema inhibition at 0.30 mmol/kg, ip. Type of experiment: functional. In outline: (§1)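 FCA (0.05 mL/paw) injected intradermally into right hind paw of mice, left paw as control. Compounds suspended in water with a few drops of Tween 80, given ip 15 min before FCA. After 3 h both hind paws excised and weighed. Oedema is paw weight increase, compared with control animals given only the vehicle. Means SEM, Student's t-test.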

Experiment [3] relates to Mus musculus. The experiment in a line: Increase of oedema in BALB/c mouse with FCA-induced inflammation at 0.30 mmol/kg, ip. Type of experiment: functional. The essentials: as §1
The test system of experiment [4] is Mus musculus. As to the kind of experiment: Anti-inflammatory activity against of FCA-induced odema in BALB/c mouse assessed as oedema inhibition at 0.15 mmol/kg, ip. Type of experiment: functional. In outline: as §1
Experiment [5] deals with Mus musculus. As to the kind of experiment: Increase of oedema in BALB/c mouse with FCA-induced inflammation at 0.15 mmol/kg, ip. Type of experiment: functional. In outline:
as §1

The target in experiment [6] is T2, Seed linoleate 13S-lipoxygenase-1 (Glycine max) (UniProt P08170).
T2 sequence (whole entry): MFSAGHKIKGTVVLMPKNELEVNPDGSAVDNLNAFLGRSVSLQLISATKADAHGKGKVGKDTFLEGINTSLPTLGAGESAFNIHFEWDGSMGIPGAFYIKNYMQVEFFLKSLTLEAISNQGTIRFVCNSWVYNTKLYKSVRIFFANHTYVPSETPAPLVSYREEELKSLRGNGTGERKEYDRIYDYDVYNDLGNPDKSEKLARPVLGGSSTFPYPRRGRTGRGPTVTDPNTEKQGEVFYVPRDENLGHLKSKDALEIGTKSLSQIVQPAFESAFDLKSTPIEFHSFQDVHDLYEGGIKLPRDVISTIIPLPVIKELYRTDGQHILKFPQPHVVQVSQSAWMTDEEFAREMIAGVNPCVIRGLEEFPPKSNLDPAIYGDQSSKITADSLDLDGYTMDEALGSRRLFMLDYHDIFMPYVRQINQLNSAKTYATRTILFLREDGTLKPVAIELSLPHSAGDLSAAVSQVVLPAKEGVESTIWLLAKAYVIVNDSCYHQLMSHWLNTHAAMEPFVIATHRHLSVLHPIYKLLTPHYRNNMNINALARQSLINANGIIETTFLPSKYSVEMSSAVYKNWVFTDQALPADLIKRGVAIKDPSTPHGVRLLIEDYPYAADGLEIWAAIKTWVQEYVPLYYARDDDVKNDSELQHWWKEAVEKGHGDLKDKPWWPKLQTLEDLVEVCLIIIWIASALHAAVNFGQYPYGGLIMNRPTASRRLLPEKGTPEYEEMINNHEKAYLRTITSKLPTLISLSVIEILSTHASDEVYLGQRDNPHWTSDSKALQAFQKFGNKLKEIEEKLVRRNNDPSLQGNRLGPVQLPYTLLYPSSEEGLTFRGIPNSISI
The experiment in a line: Inhibition of soybean lipoxygenase at 0.3 mM. Also on record: Activity: scale not given: the % may be the effect or the level left. The essentials:
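Soybean lipoxygenase 250 U/mL in Tris buffer pH 9. Compounds in 60% aqueous ethanol at 0.1–0.3 mM. Reaction started with sodium linoleate 0.1 mM and followed for 7 min at 28 °C by 13-hydroperoxylinoleic acid conjugated diene absorbance at 234 nm.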

For experiment [7], the target named is T3, Seed linoleate 13S-lipoxygenase-1 (Glycine max, UniProt P08170).
T3 sequence (P08170 whole entry): T2 sequence (whole entry)
The experiment in a line: Inhibition of soybean lipoxygenase after 7 mins.

Experiment [8] relates to Rattus norvegicus. The experiment in a line: Total cholesterol level in Fischer 344 rat plasma at 0.3 mmol/kg, ip after 24 hrs. Type of experiment: functional. The essentials:
(§2)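 Compounds given ip at 0.3 mmol/kg 30 min later. Plasma total cholesterol, LDL-cholesterol and triglycerides measured in mg/dl and expressed as percent reduction against the hyperlipidemic control group. SD, Student's t-test.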

Experiment [9] has as its system Rattus norvegicus. The experiment in a line: LDL level in Fischer 344 rat plasma at 0.3 mmol/kg, ip after 24 hrs. Type of experiment: functional. In outline: as §2
For experiment [10], the system named is Rattus norvegicus. As to the kind of experiment: Triglyceride level in Fischer 344 rat plasma at 0.3 mmol/kg, ip after 24 hrs. Type of experiment: functional. The essentials: as §2
The test system of experiment [11] is Rattus norvegicus. As to the kind of experiment: Mortality rate in Fischer 344 rat at 1.6 mmol/kg, sc after 4 days. Type of experiment: functional. In outline: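 Rats receive the compound subcutaneously at 1.6 mmol/kg once daily for 4 days. Mortality, perforating gastrointestinal ulcers, melena defecation and body weight change are recorded 24 h after the last injection.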

Experiment [12] has as its system Rattus norvegicus. As to the kind of experiment: Gastrointestinal toxicity in Fischer 344 rat assessed as gastrointestinal ulceration at 1.6 mmol/kg, sc after 4 days. Type of experiment: functional. The essentials:
(§3)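 Rats dosed subcutaneously at 1.6 mmol/kg once daily for 4 days. Perforating gastrointestinal ulcers, melena defecation, body weight change and mortality recorded 24 h after the last injection.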

Experiment [13] has as its system Rattus norvegicus. The experiment in a line: Body weight change per 100g in Fischer 344 rat at 1.6 mmol/kg, sc after 4 days. Type of experiment: functional. The essentials:
as §3

For experiment [14], the system named is Rattus norvegicus. As to the kind of experiment: Decrease in total cholesterol in Fischer 344 rat plasma at 0.3 mmol/kg, ip after 24 hrs relative to control. Type of experiment: functional. More on the design: scale not given: the % may be the effect or the level left. In outline: as §2
Experiment [15] has as its system Rattus norvegicus. As to the kind of experiment: Decrease in LDL level in Fischer 344 rat plasma at 0.3 mmol/kg, ip after 24 hrs relative to control. Type of experiment: functional. More on the design: scale not given: the % may be the effect or the level left. The essentials: as §2
The subject of experiment [16] is Rattus norvegicus. As to the kind of experiment: Decrease in triglyceride level in Fischer 344 rat plasma at 0.3 mmol/kg, ip after 24 hrs relative to control. More on the design: scale not given: the % may be the effect or the level left. Type of experiment: functional. In outline:
as §2

The results in this text go back to ChEMBL document CHEMBL1145528, “Design and study of some novel ibuprofen derivatives with potential nootropic and neuroprotective properties” (Bioorg Med Chem, 2007).

The source made the active and inactive calls. No cut-off for these calls is given here.

Consider `CC(C)Cc1ccc(C(C)C(=O)N2CCCC2C(=O)O)cc1` (stereo not drawn), for which the result with Liver microsomes was inactive.

In turn, `CC(C)Cc1ccc(C(C)C(=O)N2CCCC2C(=O)OCCCc2cccnc2)cc1` (stereo not drawn) had an inhibition in experiment [1] of 64%.

For the molecule `CC(C)Cc1ccc([C@H](C)C(=O)O)cc1`, in [1], the inhibition came out at 20%. Further, the outcome with Liver microsomes was inactive.

In the case of `COc1cc(C)ccc1OC(=O)C1CCCN1C(=O)C(C)c1ccc(CC(C)C)cc1` (stereo not drawn), the inhibition in vivo at 300 µmol/kg with Mus musculus [2] turned out to be 43%. Moreover, the figures for the Activity (in the experiment with Mus musculus [3]; with Mus musculus [5]; in experiment [6]) were 49.6%, 67.9% and 78%, respectively. Also, the inhibition in vivo at 150 µmol/kg in the experiment with Mus musculus [4] worked out at 21%. Further, in experiment [7], the IC50 turned out to be 140 µM. The inhibition in experiment [1] was found to be 80%. The result in the experiment on Liver microsomes was inactive.

Turning to `COc1cc(C)ccc1OC(=O)[C@H]1CCCN1C(=O)C(C)C`, the inhibition in vivo at 300 µmol/kg with Mus musculus [2] stood at 1%. In the experiment on Mus musculus [3], this molecule gave an Activity of 79.3%. Also, in experiment [6], the inhibition was determined as 42%. Moreover, the outcome (in experiment [1]; in the experiment on Liver microsomes) was inactive.

As to `CC(C)Cc1ccc(C(C)C(=O)O)cc1` (stereo not drawn) [IBUPROFEN], in the experiment on Mus musculus [2], the inhibition in vivo at 300 µmol/kg worked out at 53%. Also, the Activity was determined as 44.6% with Mus musculus [3]; 111 mg/dL in the experiment on Rattus norvegicus [8]; 38 mg/dL in the experiment with Rattus norvegicus [9]; 228 mg/dL in the experiment on Rattus norvegicus [10]; 50% in the experiment with Rattus norvegicus [11]; 88% in the experiment on Rattus norvegicus [12]. Moreover, the Activity is reported as -13 g in the experiment on Rattus norvegicus [13], 38% in the experiment with Rattus norvegicus [14], 32% in the experiment with Rattus norvegicus [15] and 41% in the experiment on Rattus norvegicus [16]. In [1], this molecule gave an inhibition of 20%.

As to `NCCS` [CYSTEAMINE], the results for the Activity in the experiment on Rattus norvegicus [11], with Rattus norvegicus [12] and with Rattus norvegicus [13] were 80%, 40% and -7 g, respectively.

`O=C(O)[C@@H]1CCCN1`: the outcome in the experiment on Liver microsomes was inactive.

Regarding `CC(C)C(=O)N1CCC[C@@H]1C(=O)OCCCc1cccnc1`, in the experiment with Mus musculus [2], the inhibition in vivo at 300 µmol/kg came to 1%. The Activity in the experiment with Mus musculus [3] is on record as 77%. Moreover, the result (in experiment [1]; in the experiment on Liver microsomes) was inactive.

As to `CC(C)C(=O)N1CCCC1C(=O)O` (stereo not drawn), the result in the experiment with Liver microsomes was inactive.

What is called inhibition is the relative decrease from the control value, in per cent. In general, inhibition in vivo refers to the percentage by which the read-out fell short of the control. By IC50 is commonly meant the concentration that inhibits the measured activity by half.
